{
  "source": "ChEMBL document CHEMBL2034857",
  "about": "“Discovery of the macrocycle (9E)-15-(2-(pyrrolidin-1-yl)ethoxy)-7,12,25-trioxa-19,21,24-triaza-tetracyclo[18.3.1.1(2,5).1(14,18)]hexacosa-1(24),2,4,9,14(26),15,17,20,22-nonaene (SB1578), a potent inhibitor of janus kinase 2/fms-like tyrosine kinase-3 (JAK2/FLT3) for the treatment of rheumatoid …” (J Med Chem, 2012)",
  "key": {"[1]": {"assay": "Oral bioavailability in rhesus monkey at 20 mg/kg", "assay_type": "ADME, organism-based, Macaca mulatta", "settings": "in vivo", "procedure,_shortened": "(§1)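 Single oral gavage at 50 (mouse, rat), 5 (dog) or 20 (monkey) mg/kg; rodents and monkeys received suspensions in 0.5% methylcellulose/0.1% Tween 80, dogs gelatin capsules. Serial blood taken 0–24 h into K3EDTA, plasma stored at −70 °C. Parameters estimated by noncompartmental analysis, n = 3 per species (mouse values from mean concentration–time data, 3 mice per time point).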"}, "[2]": {"assay": "Antiproliferative activity against human SET2 cells expressing JAK2 V617F mutan", "assay_type": "functional, cell-based", "settings": "SET-2"}, "Mus musculus [3]": {"tested_on": "Mus musculus", "assay": "Antiarthritic activity in B10/R3 mouse immunized with bovine type2 collagen in Freund's complete adjuvant assessed as inhibition of increase in clinical arthritic scores at 105 mg/kg, po administered bid for 10 days measured for 10 days", "assay_type": "functional", "settings": "B10/R3, 240 h"}, "Mus musculus [4]": {"tested_on": "Mus musculus", "assay": "Antiarthritic activity in B10/R3 mouse immunized with bovine type2 collagen in Freund's complete adjuvant assessed as inhibition of increase in clinical arthritic scores at 210 mg/kg, po administered bid for 10 days measured for 10 days", "assay_type": "functional", "settings": "B10/R3, 240 h"}, "[5]": {"molecular_target": "T1, Receptor-type tyrosine-protein kinase FLT3 (Homo sapiens, UniProt P36888)", "T1 sequence (P36888 whole entry)": "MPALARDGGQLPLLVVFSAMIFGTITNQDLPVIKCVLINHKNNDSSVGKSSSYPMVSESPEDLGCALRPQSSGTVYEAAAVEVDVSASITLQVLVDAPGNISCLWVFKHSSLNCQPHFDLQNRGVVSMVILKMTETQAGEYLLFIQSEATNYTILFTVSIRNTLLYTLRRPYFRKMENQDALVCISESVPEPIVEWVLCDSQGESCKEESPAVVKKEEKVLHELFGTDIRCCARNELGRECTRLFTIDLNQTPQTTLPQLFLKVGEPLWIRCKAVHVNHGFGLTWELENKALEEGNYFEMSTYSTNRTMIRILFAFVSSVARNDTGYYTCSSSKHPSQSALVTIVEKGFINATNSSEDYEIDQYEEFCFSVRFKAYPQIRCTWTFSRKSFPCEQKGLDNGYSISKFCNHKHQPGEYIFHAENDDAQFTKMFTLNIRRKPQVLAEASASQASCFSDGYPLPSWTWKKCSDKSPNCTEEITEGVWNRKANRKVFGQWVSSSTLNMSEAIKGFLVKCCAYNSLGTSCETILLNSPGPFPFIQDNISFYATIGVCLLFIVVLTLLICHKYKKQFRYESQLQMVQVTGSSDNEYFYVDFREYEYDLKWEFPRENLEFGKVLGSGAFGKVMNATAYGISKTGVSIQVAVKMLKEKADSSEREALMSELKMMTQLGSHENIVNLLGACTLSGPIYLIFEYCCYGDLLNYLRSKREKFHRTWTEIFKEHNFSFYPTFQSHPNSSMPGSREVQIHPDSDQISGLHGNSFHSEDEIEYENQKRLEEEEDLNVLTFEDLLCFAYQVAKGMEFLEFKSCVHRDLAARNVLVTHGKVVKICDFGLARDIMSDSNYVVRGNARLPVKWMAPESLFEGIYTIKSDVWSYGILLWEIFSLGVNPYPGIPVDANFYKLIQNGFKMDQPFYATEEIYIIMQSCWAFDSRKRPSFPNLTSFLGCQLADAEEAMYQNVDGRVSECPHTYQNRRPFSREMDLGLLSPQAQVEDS", "assay": "Inhibition of recombinant FLT3 using poly(Glu,Tyr) as substrate after 2 hrs by luminometric assay"}, "[6]": {"molecular_target": "Non-receptor tyrosine-protein kinase TYK2 (Homo sapiens, UniProt P29597)", "sequence (P29597 whole entry)": "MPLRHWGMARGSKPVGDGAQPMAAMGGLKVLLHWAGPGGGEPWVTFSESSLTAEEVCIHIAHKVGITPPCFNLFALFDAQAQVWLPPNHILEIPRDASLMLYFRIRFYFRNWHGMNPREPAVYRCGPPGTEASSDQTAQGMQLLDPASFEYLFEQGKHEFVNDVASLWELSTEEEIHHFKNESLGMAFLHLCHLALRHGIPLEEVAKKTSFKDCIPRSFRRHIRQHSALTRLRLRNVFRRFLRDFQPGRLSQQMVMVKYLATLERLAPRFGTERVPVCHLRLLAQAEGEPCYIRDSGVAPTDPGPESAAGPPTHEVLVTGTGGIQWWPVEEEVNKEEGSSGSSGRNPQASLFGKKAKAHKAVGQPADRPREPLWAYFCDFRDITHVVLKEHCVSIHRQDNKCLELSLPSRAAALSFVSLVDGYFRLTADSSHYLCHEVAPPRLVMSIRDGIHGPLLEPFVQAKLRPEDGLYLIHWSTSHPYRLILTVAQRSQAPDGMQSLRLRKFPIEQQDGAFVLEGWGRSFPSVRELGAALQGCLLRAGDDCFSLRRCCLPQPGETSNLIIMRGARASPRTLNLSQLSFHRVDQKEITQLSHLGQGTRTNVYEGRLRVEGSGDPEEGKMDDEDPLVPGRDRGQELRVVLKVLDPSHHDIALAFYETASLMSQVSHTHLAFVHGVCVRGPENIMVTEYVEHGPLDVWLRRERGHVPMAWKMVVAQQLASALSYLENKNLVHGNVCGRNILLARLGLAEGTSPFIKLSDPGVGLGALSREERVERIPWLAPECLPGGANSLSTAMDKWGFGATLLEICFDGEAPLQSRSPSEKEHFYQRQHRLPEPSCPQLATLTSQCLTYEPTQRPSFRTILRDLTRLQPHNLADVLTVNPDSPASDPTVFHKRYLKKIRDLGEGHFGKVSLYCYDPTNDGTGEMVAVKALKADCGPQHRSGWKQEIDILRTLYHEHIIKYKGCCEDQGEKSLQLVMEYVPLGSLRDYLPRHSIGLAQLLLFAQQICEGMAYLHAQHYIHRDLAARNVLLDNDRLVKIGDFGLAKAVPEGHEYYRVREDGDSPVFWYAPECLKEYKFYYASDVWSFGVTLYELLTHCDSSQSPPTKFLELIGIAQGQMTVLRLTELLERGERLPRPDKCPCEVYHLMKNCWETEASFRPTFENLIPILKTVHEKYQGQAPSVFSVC", "assay": "Inhibition of TYK2"}, "Cytochrome P450 3A4 [7]": {"molecular_target": "T2, Cytochrome P450 3A4 (Homo sapiens, UniProt P08684)", "T2 sequence (P08684 whole entry)": "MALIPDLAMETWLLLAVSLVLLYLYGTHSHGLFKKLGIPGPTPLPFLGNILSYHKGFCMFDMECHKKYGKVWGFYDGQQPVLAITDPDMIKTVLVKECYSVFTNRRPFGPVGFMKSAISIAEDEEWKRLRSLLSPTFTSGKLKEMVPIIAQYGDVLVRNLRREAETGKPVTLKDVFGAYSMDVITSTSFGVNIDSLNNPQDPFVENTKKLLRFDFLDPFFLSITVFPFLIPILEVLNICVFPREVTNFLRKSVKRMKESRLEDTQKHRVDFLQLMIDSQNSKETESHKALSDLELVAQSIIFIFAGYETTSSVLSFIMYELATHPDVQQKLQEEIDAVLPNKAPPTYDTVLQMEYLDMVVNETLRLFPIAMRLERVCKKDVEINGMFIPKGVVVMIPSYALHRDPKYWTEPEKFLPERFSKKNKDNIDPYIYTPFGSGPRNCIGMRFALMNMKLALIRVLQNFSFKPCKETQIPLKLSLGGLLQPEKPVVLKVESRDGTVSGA", "assay": "Inhibition of CYP3A4 in human liver microsomes using testosterone as substrate by LC-MS/MS analysis", "assay_type": "ADME, Microsome"}, "HL-60": {"tested_on": "HL-60", "assay": "Antiproliferative activity against human HL60 cells expressing FLT3 after 48 hrs by luciferase reporter gene assay", "assay_type": "functional", "settings": "HL-60, 48 h"}, "[8]": {"assay": "Half life in dog liver microsomes at 5 uM", "assay_type": "ADME, Canis lupus familiaris, Microsome", "procedure,_shortened": "(§2)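 Compound at 5 μM with human, mouse or dog microsomes at 0.87 mg/mL, or rat and monkey microsomes at 1 mg/mL, in 50 mM potassium phosphate pH 7.4 with NADPH regenerating system at 37 °C.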"}, "[9]": {"assay": "Half life in rhesus monkey live microsomes at 5 uM", "assay_type": "ADME, Macaca mulatta", "settings": "liver microsomes", "procedure,_shortened": "as §2"}, "Cytochrome P450 2C9": {"molecular_target": "Cytochrome P450 2C9 (Homo sapiens, UniProt P11712)", "sequence (P11712 whole entry)": "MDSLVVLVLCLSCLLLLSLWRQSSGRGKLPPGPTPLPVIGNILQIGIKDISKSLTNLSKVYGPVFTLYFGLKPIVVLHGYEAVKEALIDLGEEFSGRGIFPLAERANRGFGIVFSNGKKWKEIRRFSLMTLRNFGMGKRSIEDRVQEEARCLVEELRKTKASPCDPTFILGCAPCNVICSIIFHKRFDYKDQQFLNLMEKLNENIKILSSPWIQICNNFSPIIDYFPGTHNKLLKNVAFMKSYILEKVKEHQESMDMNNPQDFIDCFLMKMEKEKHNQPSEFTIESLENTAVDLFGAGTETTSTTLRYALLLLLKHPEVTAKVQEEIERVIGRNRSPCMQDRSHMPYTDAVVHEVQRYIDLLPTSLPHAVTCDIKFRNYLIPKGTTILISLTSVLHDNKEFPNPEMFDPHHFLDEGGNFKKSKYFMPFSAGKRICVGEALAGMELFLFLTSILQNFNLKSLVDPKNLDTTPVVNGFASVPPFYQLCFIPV", "assay": "Inhibition of CYP2C9 in human liver microsomes using diclofenac as substrate by LC-MS/MS analysis", "assay_type": "ADME, Microsome"}, "Cytochrome P450 3A4 [10]": {"molecular_target": "T2, Cytochrome P450 3A4", "assay": "Inhibition of CYP3A4 in human liver microsomes using testosterone as substrate by fluorescence detection assay", "assay_type": "ADME, Microsome", "procedure,_shortened": "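Human liver microsomes at 0.25 mg/mL for CYP3A4, incubated with test compound at 0.001, 0.01, 0.1, 1.0, 5, 10 and 25 μM. IC50 is the concentration giving 50% inhibition, calculated from the decrease in metabolite formation relative to vehicle control.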"}, "Cytochrome P450 2D6": {"molecular_target": "Cytochrome P450 2D6 (Homo sapiens, UniProt P10635)", "sequence (P10635 whole entry)": "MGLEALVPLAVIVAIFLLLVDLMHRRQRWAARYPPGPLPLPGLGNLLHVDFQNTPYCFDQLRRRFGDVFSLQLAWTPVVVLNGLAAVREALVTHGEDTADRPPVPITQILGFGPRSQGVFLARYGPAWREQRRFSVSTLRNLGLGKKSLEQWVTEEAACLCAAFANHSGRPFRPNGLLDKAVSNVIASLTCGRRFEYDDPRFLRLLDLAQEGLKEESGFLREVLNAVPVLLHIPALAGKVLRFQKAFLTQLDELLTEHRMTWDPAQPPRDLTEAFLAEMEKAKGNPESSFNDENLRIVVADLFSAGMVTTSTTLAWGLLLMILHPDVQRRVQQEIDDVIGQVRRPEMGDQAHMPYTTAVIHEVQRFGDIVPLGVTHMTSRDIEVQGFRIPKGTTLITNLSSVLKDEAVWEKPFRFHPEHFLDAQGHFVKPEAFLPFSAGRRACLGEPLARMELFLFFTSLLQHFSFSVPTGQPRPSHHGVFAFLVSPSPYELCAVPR", "assay": "Inhibition of CYP2D6 in human liver microsomes using dextromethorphan as substrate by fluorescence detection assay", "assay_type": "ADME, Microsome", "procedure,_shortened": "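Seven-point concentration series (0.001, 0.01, 0.1, 1.0, 5, 10 and 25 μM) incubated with human liver microsomes. IC50 is the concentration giving 50% inhibition, calculated from the decrease in metabolite formation relative to vehicle control.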"}, "[11]": {"assay": "Plasma protein binding in monkey at 1000 ng/mL by equilibrium dialysis", "assay_type": "ADME, cell-free, Macaca mulatta", "settings": "rhesus monkey, read-out: PPB (converted)", "procedure,_shortened": "(§3)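 Equilibrium dialysis of plasma (mouse, rat, dog, monkey, human) spiked to 1000 ng/mL final against PBS, 4 h at 37 °C; buffer side extracted with MTBE in triplicate and analyzed by LC-MS/MS.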"}, "[12]": {"assay": "Plasma protein binding in mouse at 1000 ng/mL by equilibrium dialysis", "assay_type": "ADME, cell-free", "settings": "read-out: PPB (converted)", "procedure,_shortened": "as §3"}, "[13]": {"assay": "Tmax in BALB/c nude mouse at 50 mg/kg, po", "assay_type": "ADME, organism-based", "parameters": "dose 50 mg/kg, route oral", "settings": "in vivo", "procedure,_shortened": "(§4)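 Single oral dose by gavage as suspension in 0.5% methylcellulose/0.1% Tween 80 (mouse, rat, monkey) or in gelatin capsules (dog). Serial blood samples taken from 0 to 24 h into K3EDTA tubes; plasma stored at −70 °C until analysis. Parameters derived by noncompartmental methods. Rat, dog and monkey n = 3; mouse values estimated from mean concentration-time data, n = 3 mice per time point.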"}, "[14]": {"assay": "AUC (0 to infinity) in BALB/c nude mouse at 50 mg/kg, po", "assay_type": "ADME, organism-based", "parameters": "time infinity, dose 50 mg/kg, route oral", "settings": "plasma", "procedure,_shortened": "as §1"}, "[15]": {"assay": "Cmax in Wistar rat at 50 mg/kg, po", "assay_type": "ADME, organism-based", "parameters": "dose 50 mg/kg, route oral", "settings": "in vivo", "procedure,_shortened": "as §1"}, "[16]": {"assay": "Tmax in Wistar rat at 50 mg/kg, po", "assay_type": "ADME, organism-based", "parameters": "dose 50 mg/kg, route oral", "settings": "in vivo", "procedure,_shortened": "as §4"}, "[17]": {"assay": "Cmax in beagle dog at 5 mg/kg, po", "assay_type": "ADME, organism-based, Canis lupus familiaris", "parameters": "dose 5 mg/kg, route oral", "settings": "in vivo", "procedure,_shortened": "as §1"}, "[18]": {"assay": "Tmax in beagle dog at 5 mg/kg, po", "assay_type": "ADME, organism-based, Canis lupus familiaris", "parameters": "dose 5 mg/kg, route oral", "settings": "in vivo", "procedure,_shortened": "as §4"}, "[19]": {"assay": "Terminal half life in beagle dog at 5 mg/kg, po", "assay_type": "ADME, organism-based, Canis lupus familiaris", "parameters": "dose 5 mg/kg, route oral", "settings": "in vivo, read-out: beta t1/2 (converted)", "procedure,_shortened": "as §4"}, "[20]": {"assay": "AUC (0 to infinity) in beagle dog at 5 mg/kg, po", "assay_type": "ADME, organism-based, Canis lupus familiaris", "parameters": "time infinity, dose 5 mg/kg, route oral", "settings": "plasma", "procedure,_shortened": "as §1"}, "[21]": {"assay": "Tmax in rhesus monkey at 20 mg/kg, po", "assay_type": "ADME, organism-based, Macaca mulatta", "parameters": "dose 20 mg/kg, route oral", "settings": "in vivo", "procedure,_shortened": "as §4"}, "[22]": {"assay": "Terminal half life in rhesus monkey at 20 mg/kg, po", "assay_type": "ADME, organism-based, Macaca mulatta", "parameters": "dose 20 mg/kg, route oral", "settings": "in vivo, read-out: beta t1/2 (converted)", "procedure,_shortened": "as §4"}},
  "note": "pIC50: −log10 of the molar value.",
  "data": [
    {"compound": "C1=C2COC/C=C/COCc3cc(ccc3OCCN3CCCC3)Nc3nccc(n3)C(=C1)O2", "note": "(mixture of isomers) [CT-1578]", "values": [
      {"measurement": "bioavailability", "setting": "[1]", "value": 32, "unit": "%"},
      {"measurement": "pIC50", "setting": "[2]", "value": 6.61},
      {"measurement": "inhibition in vivo at 105 mg/kg", "setting": "Mus musculus [3]", "value": 23, "unit": "%"},
      {"measurement": "inhibition in vivo at 210 mg/kg", "setting": "Mus musculus [4]", "value": 59, "unit": "%"},
      {"measurement": "pIC50", "setting": "[5]", "value": 7.22},
      {"measurement": "pIC50", "setting": "[6]", "value": 6.64},
      {"measurement": "pIC50", "setting": "Cytochrome P450 3A4 [7]", "value": "< 5.00"},
      {"measurement": "GI50", "setting": "HL-60", "value": 850, "unit": "nM"},
      {"measurement": "half-life at 5 µM", "setting": "[8]", "value": "> 1", "unit": "h"},
      {"measurement": "half-life at 5 µM", "setting": "[9]", "value": 0.383, "unit": "h"},
      {"measurement": "pIC50", "setting": "Cytochrome P450 2C9", "value": "< 5.00"},
      {"measurement": "pIC50", "setting": "Cytochrome P450 3A4 [10]", "value": "< 5.00"},
      {"measurement": "pIC50", "setting": "Cytochrome P450 2D6", "value": "< 5.00"},
      {"measurement": "fraction unbound at 1000 ng/mL", "setting": "[11]", "value": 0.013},
      {"measurement": "fraction unbound at 1000 ng/mL", "setting": "[12]", "value": 0.127},
      {"measurement": "Tmax", "setting": "[13]", "value": 0.5, "unit": "h"},
      {"measurement": "AUC(0-inf)", "setting": "[14]", "value": 2020, "unit": "ng·h/mL"},
      {"measurement": "Cmax", "setting": "[15]", "value": 231, "unit": "ng/mL"},
      {"measurement": "Tmax", "setting": "[16]", "value": 2.3, "unit": "h"},
      {"measurement": "Cmax", "setting": "[17]", "value": 27, "unit": "ng/mL"},
      {"measurement": "Tmax", "setting": "[18]", "value": 3, "unit": "h"},
      {"measurement": "half-life", "setting": "[19]", "value": 1.5, "unit": "h"},
      {"measurement": "AUC(0-inf)", "setting": "[20]", "value": 96, "unit": "ng·h/mL"},
      {"measurement": "Tmax", "setting": "[21]", "value": 2, "unit": "h"},
      {"measurement": "half-life", "setting": "[22]", "value": 1.1, "unit": "h"}
    ]}
  ]
}
